One block for each compound: values may come before it. The source made the active and inactive calls. The calls are words filed in the database; no cut-off is given here.
Key:
Protein smoothened = Protein smoothened (Mus musculus, UniProt P56726); assay: Antagonist activity at smo in SAG-treated mouse Light2 cells after 48 hrs by renilla luciferase reporter gene assay; type: functional
Procedure, shortened: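 NIH3T3 Shh-Light II cells carry a stable Gli-responsive firefly luciferase reporter plus pRL-TK Renilla. They were stimulated with SAG 200 nM and treated with compound for 48 h. Read-out was dual-luciferase, as the Luciferase/Renilla ratio. Mean ± SD of three independent experiments, each in triplicate.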

Zinc finger protein GLI1 = biological target: T1, Zinc finger protein GLI1 (Mus musculus, UniProt P47806); assay: Inhibition of Gli1 transcriptional activity in mouse embroyonic fibroblasts after 24 hrs by renilla luciferase reporter gene assay
T1 sequence (P47806 whole entry): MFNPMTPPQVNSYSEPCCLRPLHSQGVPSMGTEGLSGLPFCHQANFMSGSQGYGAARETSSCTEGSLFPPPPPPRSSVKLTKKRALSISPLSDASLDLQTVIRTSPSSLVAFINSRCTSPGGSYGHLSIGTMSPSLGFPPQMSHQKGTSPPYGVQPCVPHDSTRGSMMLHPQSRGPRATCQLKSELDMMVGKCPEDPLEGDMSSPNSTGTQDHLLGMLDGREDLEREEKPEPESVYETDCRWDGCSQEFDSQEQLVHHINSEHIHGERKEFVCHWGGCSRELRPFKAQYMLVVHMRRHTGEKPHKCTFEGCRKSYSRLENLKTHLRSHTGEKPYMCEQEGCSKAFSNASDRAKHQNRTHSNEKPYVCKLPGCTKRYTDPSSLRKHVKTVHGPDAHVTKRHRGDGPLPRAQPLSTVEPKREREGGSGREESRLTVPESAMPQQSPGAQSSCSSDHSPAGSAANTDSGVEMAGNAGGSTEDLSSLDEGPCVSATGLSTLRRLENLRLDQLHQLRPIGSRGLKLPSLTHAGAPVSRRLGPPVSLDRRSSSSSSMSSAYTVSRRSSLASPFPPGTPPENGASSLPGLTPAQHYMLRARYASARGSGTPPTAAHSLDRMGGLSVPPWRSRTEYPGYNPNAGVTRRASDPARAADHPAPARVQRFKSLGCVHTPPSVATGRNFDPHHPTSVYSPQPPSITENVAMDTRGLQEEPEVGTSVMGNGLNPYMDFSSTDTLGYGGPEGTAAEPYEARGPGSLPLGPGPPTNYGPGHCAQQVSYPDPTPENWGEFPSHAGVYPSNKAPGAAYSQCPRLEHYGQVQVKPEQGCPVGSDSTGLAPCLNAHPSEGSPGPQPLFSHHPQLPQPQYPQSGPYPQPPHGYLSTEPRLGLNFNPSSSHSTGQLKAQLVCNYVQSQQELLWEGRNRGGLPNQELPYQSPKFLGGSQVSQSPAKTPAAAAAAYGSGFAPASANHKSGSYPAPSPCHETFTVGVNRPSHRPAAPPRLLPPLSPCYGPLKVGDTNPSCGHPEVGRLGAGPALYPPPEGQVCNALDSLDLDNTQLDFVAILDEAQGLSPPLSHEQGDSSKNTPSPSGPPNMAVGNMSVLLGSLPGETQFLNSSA
Procedure, shortened: (§1)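 Wild-type MEFs expressing ectopic Gli1 were transfected with 12XGliBS-Luc, pRL-TK Renilla and empty or Gli1 vector. They were exposed to rising compound concentrations for 24 h; DMSO-only controls. Luciferase/Renilla ratio; mean ± SD of three independent experiments.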

[1] = biological target: T2, Zinc finger protein GLI1 (Mus musculus) (UniProt P47806); assay: Inhibition of Gli1 transcriptional activity in Smo-/- mouse embroyonic fibroblasts up to 20 uM after 24 hrs by renilla luciferase reporter gene assay
T2 sequence (whole entry): T1 sequence (P47806 whole entry)
Procedure, shortened: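 Smo-/- MEFs were transfected with 12xGliBS-Luc and pRL-TK Renilla plus empty or Gli1 vector. They were treated with increasing concentrations of compound for 24 h; DMSO-only controls. Read-out was luciferase normalized to Renilla. Mean ± SD of three independent experiments; t-test versus DMSO.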

Medulloblastoma cell [2] = assay: Growth inhibition of mouse Ptch+/- medulloblastoma cells at 0.125 uM after 72 hrs relative to control; type: functional; details: read-out: GI
Procedure, shortened: (§2)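 Primary medulloblastoma cells were freshly isolated from Ptch+/- mouse tumors. They were kept in short-term culture in Neurobasal Media-A with B27 minus vitamin A to retain Hh sensitivity. Cells were exposed to single compounds for 72 h, and percent growth inhibition was reported as mean ± SD.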

Medulloblastoma cell [3] = assay: Growth inhibition of mouse Ptch+/- medulloblastoma cells at 0.25 uM after 72 hrs relative to control; type: functional; details: read-out: GI; procedure, shortened: as §2
Medulloblastoma cell [4] = assay: Growth inhibition of mouse Ptch+/- medulloblastoma cells at 0.5 uM after 72 hrs relative to control; type: functional; details: read-out: GI; procedure, shortened: as §2
Medulloblastoma cell [5] = assay: Growth inhibition of mouse Ptch+/- medulloblastoma cells at 1 uM after 72 hrs relative to control; type: functional; details: read-out: GI; procedure, shortened: as §2
Medulloblastoma cell [6] = assay: Growth inhibition of mouse Ptch+/- medulloblastoma cells at 2 uM after 72 hrs relative to control; type: functional; details: read-out: GI
MEF [7] = assay: Downregulation of Gli1 levels in SuFu-/- mouse embroyonic fibroblasts up to 20 uM after 48 hrs by qRT-PCR
MEF [8] = assay: Downregulation of Gli2 levels in SuFu-/- mouse embroyonic fibroblasts up to 20 uM after 48 hrs by qRT-PCR
[9] = biological target: Protein smoothened (Mus musculus) (UniProt P56726); assay: Antagonist activity at smo in SuFu-/- mouse embroyonic fibroblasts assessed as downregulation of Gli1 mRNA levels after 48 hrs by qRT-PCR method; type: functional
Protein smoothened (Mus musculus), sequence (P56726 whole entry): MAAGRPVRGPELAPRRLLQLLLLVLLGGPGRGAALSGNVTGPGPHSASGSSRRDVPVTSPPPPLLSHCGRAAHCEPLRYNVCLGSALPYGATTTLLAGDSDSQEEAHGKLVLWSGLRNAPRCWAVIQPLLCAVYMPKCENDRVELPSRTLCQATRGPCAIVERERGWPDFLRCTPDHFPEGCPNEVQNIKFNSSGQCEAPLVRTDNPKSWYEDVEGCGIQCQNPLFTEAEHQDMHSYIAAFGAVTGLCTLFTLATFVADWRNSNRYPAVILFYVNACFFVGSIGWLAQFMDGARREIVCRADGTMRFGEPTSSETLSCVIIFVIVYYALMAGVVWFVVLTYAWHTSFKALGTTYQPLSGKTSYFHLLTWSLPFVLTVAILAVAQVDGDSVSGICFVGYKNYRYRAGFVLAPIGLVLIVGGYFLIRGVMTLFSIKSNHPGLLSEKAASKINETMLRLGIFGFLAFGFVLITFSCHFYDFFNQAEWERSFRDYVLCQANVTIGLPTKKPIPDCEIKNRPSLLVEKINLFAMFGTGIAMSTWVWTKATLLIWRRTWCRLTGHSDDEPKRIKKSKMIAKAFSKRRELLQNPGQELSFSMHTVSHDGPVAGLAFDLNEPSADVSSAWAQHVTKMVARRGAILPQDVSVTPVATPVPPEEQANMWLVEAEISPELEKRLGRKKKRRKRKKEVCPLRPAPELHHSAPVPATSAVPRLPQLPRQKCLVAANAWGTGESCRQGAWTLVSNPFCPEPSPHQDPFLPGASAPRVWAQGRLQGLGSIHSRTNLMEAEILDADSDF
Procedure, shortened: (§3)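 SuFu-/- MEFs were grown in DMEM with 10% FBS, antibiotics and L-glutamine, then treated with compound for 48 h; DMSO-only controls. Gli1 and Gli2 mRNA were measured by qRT-PCR and normalized to HPRT. Mean ± SD of three independent experiments; Student's t-test versus DMSO.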

Medulloblastoma cell [10] = assay: Synergistic growth inhibition of mouse Ptch+/- medulloblastoma cells at 0.125 uM after 72 hrs in presence of Gli inhibitor GlaB; type: functional; details: read-out: GI
Procedure, shortened: (§4)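 Freshly isolated Ptch+/- mouse medulloblastoma primary cells were held in short-term Neurobasal-A/B27 (minus vitamin A) culture. They were treated for 72 h with a binary combination of a Gli1 antagonist and a Smo antagonist, each at the stated concentration. Percent growth inhibition was reported.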

Medulloblastoma cell [11] = assay: Synergistic growth inhibition of mouse Ptch+/- medulloblastoma cells at 0.25 uM after 72 hrs in presence of Gli inhibitor GlaB; type: functional; details: read-out: GI; procedure, shortened: as §4
Medulloblastoma cell [12] = assay: Synergistic growth inhibition of mouse Ptch+/- medulloblastoma cells at 0.5 uM after 72 hrs in presence of Gli inhibitor GlaB; type: functional; details: read-out: GI; procedure, shortened: as §4
[13] = biological target: Protein smoothened (Mus musculus) (UniProt P56726); assay: Antagonist activity at smo in SuFu-/- mouse embroyonic fibroblasts assessed as downregulation of Gli2 mRNA levels after 48 hrs by qRT-PCR method; type: functional; procedure, shortened: as §3
[14] = biological target: T2, Zinc finger protein GLI1 (Mus musculus); assay: Inhibition of Gli1 transcriptional activity in mouse embroyonic fibroblasts up to 30 uM after 24 hrs by renilla luciferase reporter gene assay; procedure, shortened: as §1

Protein smoothened, sequence (P56726 whole entry): as above

SMILES: COc1cc(OC)c2c(=O)c(-c3cccc(O)c3)coc2c1
IC50 (Protein smoothened; read-out: IC50): > 30 µM | IC50 (Zinc finger protein GLI1): Nd(Toxic)

SMILES: COc1cc(OC)c2c(=O)c(-c3ccc(OC)c(OCC=C(C)C)c3)coc2c1
IC50 (Protein smoothened; read-out: IC50): 2.87 µM | IC50 (Zinc finger protein GLI1; read-out: IC50): 5.7 µM | inhibition [1]: Active | inhibition of growth at 0.125 µM (Medulloblastoma cell [2]): 5.9% | inhibition of growth at 0.25 µM (Medulloblastoma cell [3]): 26.3% | inhibition of growth at 0.5 µM (Medulloblastoma cell [4]): 29.2% | inhibition of growth at 1 µM (Medulloblastoma cell [5]): 35.6% | inhibition of growth at 2 µM (Medulloblastoma cell [6]): 55.4% | Activity (MEF [7]): Active | Activity (MEF [8]): Active

SMILES: COc1cc(OC)c2c(=O)c(-c3cccc(OCc4ccc(C(F)(F)F)cc4)c3)coc2c1
IC50 (Protein smoothened; read-out: IC50): 10.5 µM | IC50 (Zinc finger protein GLI1; read-out: IC50): 26.7 µM

SMILES: COc1cc(OC)c2c(=O)c(-c3ccc(OC/C=C(\C)CCC=C(C)C)c(OC)c3)coc2c1
IC50 (Protein smoothened): Nd(Toxic) | IC50 (Zinc finger protein GLI1): Nd(Toxic)

SMILES: COc1cc(OC)c2c(=O)c(-c3ccc(OCc4ccccc4)c(OCc4ccccc4)c3)coc2c1
IC50 (Protein smoothened; read-out: IC50): 0.29 µM | IC50 (Zinc finger protein GLI1; read-out: IC50): 57.7 µM | inhibition [1]: inactive | inhibition [9]: inactive | inhibition of growth at 0.125 µM (Medulloblastoma cell [2]): 33.3% | inhibition of growth at 0.25 µM (Medulloblastoma cell [3]): 44.2% | inhibition of growth at 0.5 µM (Medulloblastoma cell [4]): 51.4% | inhibition of growth at 1 µM (Medulloblastoma cell [5]): 61.2% | inhibition of growth at 2 µM (Medulloblastoma cell [6]): 66.6% | inhibition of growth at 0.125 µM (Medulloblastoma cell [10]): 38.3% | inhibition of growth at 0.25 µM (Medulloblastoma cell [11]): 63.4% | inhibition of growth at 0.5 µM (Medulloblastoma cell [12]): 70% | inhibition [13]: inactive

SMILES: COc1cc(OC)c2c(=O)c(-c3ccc(OCC=C(C)C)c(OC)c3)coc2c1
IC50 (Protein smoothened; read-out: IC50): 6.97 µM | IC50 (Zinc finger protein GLI1; read-out: IC50): 10.7 µM

SMILES: CS(=O)(=O)c1ccc(C(=O)Nc2ccc(Cl)c(-c3ccccn3)c2)c(Cl)c1
inhibition [14]: inactive

SMILES: COc1cc(OC)c2c(=O)c(-c3ccc(OCC=C(C)C)c(OCC=C(C)C)c3)coc2c1
inhibition of growth at 0.125 µM (Medulloblastoma cell [2]): 28.6% | inhibition of growth at 0.25 µM (Medulloblastoma cell [3]): 42.4% | inhibition of growth at 0.5 µM (Medulloblastoma cell [4]): 46.6% | inhibition of growth at 1 µM (Medulloblastoma cell [5]): 55.9% | inhibition of growth at 2 µM (Medulloblastoma cell [6]): 65.1%

SMILES: COc1cc(OC)c2c(=O)c(-c3ccc(OC)c(OC/C=C(\C)CCC=C(C)C)c3)coc2c1
IC50 (Protein smoothened; read-out: IC50): 3.61 µM | IC50 (Zinc finger protein GLI1; read-out: IC50): 21.2 µM

SMILES: COc1cc(OC)c2c(=O)c(-c3ccc(OCc4ccccc4)c(OC)c3)coc2c1
IC50 (Protein smoothened; read-out: IC50): 6.92 µM | IC50 (Zinc finger protein GLI1; read-out: IC50): 39.2 µM

SMILES: COc1cc(OC)c2c(=O)c(-c3ccc(OCc4ccc(C(F)(F)F)cc4)c(OC)c3)coc2c1
IC50 (Protein smoothened; read-out: IC50): 3.48 µM | IC50 (Zinc finger protein GLI1; read-out: IC50): 55.3 µM | inhibition [1]: inactive | inhibition [9]: inactive | inhibition of growth at 0.125 µM (Medulloblastoma cell [2]): 20.8% | inhibition of growth at 0.25 µM (Medulloblastoma cell [3]): 23.5% | inhibition of growth at 0.5 µM (Medulloblastoma cell [4]): 32.5% | inhibition of growth at 1 µM (Medulloblastoma cell [5]): 51.8% | inhibition of growth at 2 µM (Medulloblastoma cell [6]): 54.2% | inhibition of growth at 0.125 µM (Medulloblastoma cell [10]): 33.5% | inhibition of growth at 0.25 µM (Medulloblastoma cell [11]): 53.1% | inhibition of growth at 0.5 µM (Medulloblastoma cell [12]): 60.1% | inhibition [13]: inactive

SMILES: COc1cc(OC)c2c(=O)c(-c3cccc(OCC=C(C)C)c3)coc2c1
IC50 (Protein smoothened; read-out: IC50): > 30 µM | IC50 (Zinc finger protein GLI1; read-out: IC50): > 20 µM

The next lines start with results.

IC50 (Protein smoothened; read-out: IC50): > 30 µM
SMILES: COc1cc(OC)c2c(=O)c(-c3ccc(OC)c(OCc4ccc([N+](=O)[O-])cc4)c3)coc2c1
IC50 (Zinc finger protein GLI1): Nd(Toxic)

IC50 (Protein smoothened; read-out: IC50): 2.58 µM | IC50 (Zinc finger protein GLI1; read-out: IC50): 11.5 µM | inhibition [1]: Active | Activity (MEF [7]): Active | Activity (MEF [8]): Active
SMILES: COc1cc(OC)c2c(=O)c(-c3ccc(OC)c(OCc4ccc(C(F)(F)F)cc4)c3)coc2c1
inhibition of growth at 0.125 µM (Medulloblastoma cell [2]): 37.7% | inhibition of growth at 0.25 µM (Medulloblastoma cell [3]): 40.6% | inhibition of growth at 0.5 µM (Medulloblastoma cell [4]): 44.5% | inhibition of growth at 1 µM (Medulloblastoma cell [5]): 50.9% | inhibition of growth at 2 µM (Medulloblastoma cell [6]): 54%

IC50 (Protein smoothened; read-out: IC50): 16 µM
SMILES: COc1cc(OC)c2c(=O)c(-c3ccc(OC)c(OCc4ccc(C#N)cc4)c3)coc2c1
IC50 (Zinc finger protein GLI1): Nd(Toxic)

IC50 (Protein smoothened; read-out: IC50): > 30 µM
SMILES: COc1cc(OC)c2c(=O)c(-c3ccc(OC)c(OCc4ccc(C(N)=O)cc4)c3)coc2c1
IC50 (Zinc finger protein GLI1): Nd(Toxic)

IC50 (Protein smoothened; read-out: IC50): 3.72 µM | IC50 (Zinc finger protein GLI1; read-out: IC50): 17.1 µM
SMILES: COc1cc(OC)c2c(=O)c(-c3ccc(OC)c(OCc4ccccc4)c3)coc2c1

IC50 (Protein smoothened; read-out: IC50): > 30 µM
SMILES: COC(=O)c1ccc(COc2cc(-c3coc4cc(OC)cc(OC)c4c3=O)ccc2OC)cc1
IC50 (Zinc finger protein GLI1): Nd(Toxic)
